# Measured values from ChEMBL document CHEMBL1275251, “Mutant selection window and characterization of allelic diversity for ciprofloxacin-resistant mutants of Rhodococcus equi” (Antimicrob Agents Chemother, 2010).
# Active and inactive are the calls of the source. No cut-off for these calls is given here.
# Columns and labels:
# [1] = system: Prescottella equi; experiment: Antibacterial activity against Rhodococcus equi ATCC 6939T harboring GyrA Ser83Arg mutation selected on 2 ug/ml of compound treated culture by broth microdilution method; assay type: functional, organism-based
# Outline: (§1)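 Mutants were selected by plating at least 1 × 10^10 cells, grown 48 h at 35°C in brain heart infusion broth, on ciprofloxacin-containing Columbia blood agar base for 4 days at 35°C. Each was confirmed by two passages at the selecting concentration and one drug-free passage. MIC was then read by broth microdilution in cation-supplemented Mueller-Hinton broth per CLSI M24-A. Each experiment was done twice.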
# [2] = system: Prescottella equi; experiment: Antibacterial activity against Rhodococcus equi ATCC 6939T harboring GyrA Asp87Tyr mutation selected on 4 ug/ml of compound treated culture by broth microdilution method; assay type: functional, organism-based; outline: as §1
# [3] = system: Prescottella equi; experiment: Antibacterial activity against Rhodococcus equi ATCC 6939T harboring GyrA Asp87Asn mutation selected on 6 ug/ml of compound treated culture by broth microdilution method; assay type: functional; conditions: Rhodococcus (subgen. Prescottella) equi; outline: as §1
# [4] = system: Prescottella equi; experiment: Antibacterial activity against Rhodococcus equi W5234 harboring GyrA Asp87Asn mutation selected on 8 ug/ml of compound treated culture by broth microdilution method; assay type: functional, organism-based; outline: as §1
# [5] = system: Prescottella equi; experiment: Antibacterial activity against Rhodococcus equi W5234 harboring GyrA Asp87Gly mutation selected on 6 ug/ml of compound treated culture by broth microdilution method; assay type: functional; conditions: Rhodococcus (subgen. Prescottella) equi; outline: as §1
# [6] = system: Prescottella equi; experiment: Antibacterial activity against Rhodococcus equi ATCC 6939T selected on 2 ug/ml of compound treated culture by broth microdilution method; assay type: functional; conditions: Rhodococcus (subgen. Prescottella) equi; outline: as §1
# [7] = system: Prescottella equi; experiment: Antibacterial activity against Rhodococcus equi W5234 harboring GyrA Asp87His mutation selected on 6 ug/ml of compound treated culture by broth microdilution method; assay type: functional; conditions: Rhodococcus (subgen. Prescottella) equi; outline: as §1
# [8] = system: Prescottella equi; experiment: Antibacterial activity against Rhodococcus equi W5234 harboring GyrA Asp87Tyr mutation selected on 4 ug/ml of compound treated culture by broth microdilution method; assay type: functional; conditions: Rhodococcus (subgen. Prescottella) equi; outline: as §1
# [9] = system: Prescottella equi; experiment: Antibacterial activity against Rhodococcus equi ATCC 6939T harboring GyrA Ser83Arg mutation selected on 6 ug/ml of compound treated culture by broth microdilution method; assay type: functional, organism-based; outline: as §1
# [10] = system: Prescottella equi; experiment: Antibacterial activity against Rhodococcus equi ATCC 6939T selected on 1 ug/ml of compound treated culture by broth microdilution method; assay type: functional; conditions: Rhodococcus (subgen. Prescottella) equi; outline: as §1
# [11] = system: Prescottella equi; experiment: Antibacterial activity against Rhodococcus equi W5234 harboring GyrA Ser83Arg mutation selected on 4 ug/ml of compound treated culture by broth microdilution method; assay type: functional; conditions: Rhodococcus (subgen. Prescottella) equi; outline: as §1
# [12] = system: Prescottella equi; experiment: Antibacterial activity against Rhodococcus equi ATCC 6939T selected on 8 ug/ml of compound treated culture by broth microdilution method; assay type: functional, organism-based; outline: as §1
# [13] = system: Prescottella equi; experiment: Antibacterial activity against Rhodococcus equi ATCC 6939T harboring GyrA Ser83Arg mutation selected on 4 ug/ml of compound treated culture by broth microdilution method; assay type: functional, organism-based; outline: as §1
# [14] = system: Prescottella equi; experiment: Antibacterial activity against Rhodococcus equi W5234 selected on 1 ug/ml of compound treated culture by broth microdilution method; assay type: functional; conditions: Rhodococcus (subgen. Prescottella) equi; outline: as §1
# [15] = system: Prescottella equi; experiment: Antibacterial activity against Rhodococcus equi W5234 harboring GyrB Asn464Asp mutation selected on 1 ug/ml of compound treated culture by broth microdilution method; assay type: functional; conditions: Rhodococcus (subgen. Prescottella) equi; outline: as §1
# [16] = system: Prescottella equi; experiment: Antibacterial activity against Rhodococcus equi ATCC 6939T harboring GyrA Asp87Asn mutation selected on 4 ug/ml of compound treated culture by broth microdilution method; assay type: functional, organism-based; outline: as §1
# [17] = system: Prescottella equi; experiment: Antibacterial activity against Rhodococcus equi ATCC 6939T harboring GyrA Asp87Gly mutation selected on 6 ug/ml of compound treated culture by broth microdilution method; assay type: functional; conditions: Rhodococcus (subgen. Prescottella) equi; outline: as §1
# [18] = system: Prescottella equi; experiment: Antibacterial activity against Rhodococcus equi ATCC 6939T harboring GyrA Asp87Gly mutation selected on 8 ug/ml of compound treated culture by broth microdilution method; assay type: functional; conditions: Rhodococcus (subgen. Prescottella) equi; outline: as §1
# [19] = system: Prescottella equi; experiment: Antibacterial activity against Rhodococcus equi ATCC 6939T harboring GyrB Asn464Asp mutation selected on 1 ug/ml of compound treated culture by broth microdilution method; assay type: functional, organism-based; outline: as §1
# [20] = system: Prescottella equi; experiment: Antibacterial activity against Rhodococcus equi ATCC 6939T isolated from lung abscess of horse; assay type: functional; conditions: Rhodococcus (subgen. Prescottella) equi
# Outline: (§2)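 Cells grown 48 h at 35°C with shaking in brain heart infusion broth, then resuspended. MIC by broth microdilution in cation-supplemented Mueller-Hinton broth per CLSI M24-A. For MIC99 and MPC, ≥1 × 10^10 cells were plated on Columbia blood agar base containing a range of ciprofloxacin concentrations and incubated 4 days at 35°C. Resistant-colony fraction relative to CFU on drug-free plates was plotted against concentration. Run twice.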
# [21] = system: Prescottella equi; experiment: Antibacterial activity against Rhodococcus equi W5234 isolated from HIV-positive patient; assay type: functional; conditions: Rhodococcus (subgen. Prescottella) equi; outline: as §2
# [22] = system: Prescottella equi; experiment: Antibacterial activity against Rhodococcus equi ATCC 6939T harboring GyrA Ser83Arg mutation selected on 16 ug/ml of compound treated culture by broth microdilution method; assay type: functional; conditions: Rhodococcus (subgen. Prescottella) equi; outline: as §1
# [23] = system: Prescottella equi; experiment: Antibacterial activity against Rhodococcus equi W5234 harboring GyrA Ser83Arg mutation selected on 12 ug/ml of compound treated culture by broth microdilution method; assay type: functional; conditions: Rhodococcus (subgen. Prescottella) equi; outline: as §1
# [24] = system: Prescottella equi; experiment: Antibacterial activity against Rhodococcus equi W5234 selected on 2 ug/ml of compound treated culture by broth microdilution method; assay type: functional; conditions: Rhodococcus (subgen. Prescottella) equi; outline: as §1
# [25] = system: Prescottella equi; experiment: Antibacterial activity against Rhodococcus equi ATCC 6939T harboring GyrA Ser83Ile mutation selected on 8 ug/ml of compound treated culture by broth microdilution method; assay type: functional; conditions: Rhodococcus (subgen. Prescottella) equi; outline: as §1
smiles,measurement,setting,value
O=C(O)c1cn(C2CC2)c2cc(N3CCNCC3)c(F)cc2c1=O [CIPROFLOXACIN],MIC,[1],inactive
same,MIC,[2],inactive
same,MIC,[3],16 µg/mL
same,MIC,[4],inactive
same,MIC,[5],16 µg/mL
same,MIC,[6],2 µg/mL
same,MIC,[7],16 µg/mL
same,MIC,[8],8 µg/mL
same,MIC,[9],inactive
same,MIC,[10],1 µg/mL
same,MIC,[11],32 µg/mL
same,MIC,[12],inactive
same,MIC,[13],inactive
same,MIC,[14],2 µg/mL
same,MIC,[15],4 µg/mL
same,MIC,[16],inactive
same,MIC,[17],16 µg/mL
same,MIC,[18],16 µg/mL
same,MIC,[19],inactive
same,MIC99,[20],0.42 µg/mL
same,MIC,[21],0.5 µg/mL
same,MIC,[22],32 µg/mL
same,MIC,[23],64 µg/mL
same,MIC,[24],2 µg/mL
same,MIC,[25],32 µg/mL
